According to ChEMBL document CHEMBL4390675, “Dopamine D4 Receptor-Selective Compounds Reveal Structure-Activity Relationships that Engender Agonist Efficacy” (J Med Chem, 2019):
Active and inactive are the calls of the source. No cut-off for these calls is given here.

Assays:
[1] = target: T1, D(4) dopamine receptor (Homo sapiens, UniProt P21917); assay: Antagonist activity at human D4 receptor expressed in CHOK1 cells assessed as inhibition of dopamine-induced beta-arrestin recruitment measured after 90 mins by luminescence assay; assay type: cell-based
T1 sequence (P21917 whole entry): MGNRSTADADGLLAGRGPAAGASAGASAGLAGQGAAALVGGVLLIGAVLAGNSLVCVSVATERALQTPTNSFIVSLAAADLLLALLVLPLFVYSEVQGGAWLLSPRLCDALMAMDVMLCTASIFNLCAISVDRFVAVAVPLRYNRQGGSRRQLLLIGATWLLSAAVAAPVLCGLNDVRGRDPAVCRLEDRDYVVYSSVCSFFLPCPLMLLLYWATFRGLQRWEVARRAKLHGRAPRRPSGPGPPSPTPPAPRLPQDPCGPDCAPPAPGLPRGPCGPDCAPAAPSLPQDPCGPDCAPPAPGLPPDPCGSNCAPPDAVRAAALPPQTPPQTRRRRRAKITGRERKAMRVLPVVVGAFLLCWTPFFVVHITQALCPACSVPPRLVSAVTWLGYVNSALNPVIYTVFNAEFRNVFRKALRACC

[2] = target: T2, D(2) dopamine receptor (Homo sapiens, UniProt P14416); assay: Agonist activity at human D2L receptor expressed in CHOK1 cells assessed as inhibition of forskolin-induced cAMP accumulation measured after 30 mins by Eu-cAMP tracer based TR-FRET assay; assay type: cell-based
T2 sequence (P14416 whole entry, canonical isoform): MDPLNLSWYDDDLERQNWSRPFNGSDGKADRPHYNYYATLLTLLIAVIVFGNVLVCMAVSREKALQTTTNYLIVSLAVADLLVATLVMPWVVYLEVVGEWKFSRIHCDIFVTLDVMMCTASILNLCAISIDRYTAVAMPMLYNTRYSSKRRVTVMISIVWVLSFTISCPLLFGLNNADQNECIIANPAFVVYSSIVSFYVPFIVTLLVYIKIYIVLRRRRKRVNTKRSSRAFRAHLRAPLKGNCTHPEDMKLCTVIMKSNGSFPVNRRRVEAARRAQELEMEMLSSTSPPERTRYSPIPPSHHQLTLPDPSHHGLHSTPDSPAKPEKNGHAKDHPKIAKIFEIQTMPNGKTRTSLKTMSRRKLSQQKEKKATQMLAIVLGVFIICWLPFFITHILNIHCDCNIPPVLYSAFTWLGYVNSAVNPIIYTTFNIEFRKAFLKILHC
Outline: (§1)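 LANCE Ultra TR-FRET cAMP assay in CHO-K1 cells stably expressing human D2R long isoform or D4R. Cells were plated in HBSS/5 mM HEPES/0.2 μM metabisulfite, then immediately given compound plus forskolin (10 μM final) for 30 min at room temperature. Eu-cAMP tracer and ULight-anti-cAMP were added for 2 h in the dark. Values are % of maximal dopamine signal, nonlinear regression of triplicate runs, n = 3–4.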

[3] = target: T1, D(4) dopamine receptor; assay: Antagonist activity at human D4 receptor expressed in CHOK1 cells assessed as suppression of dopamine-induced inhibition of forskolin-stimulated cAMP accumulation measured after 30 mins by Eu-cAMP tracer based TR-FRET assay; assay type: functional, cell-based
[4] = target: T1, D(4) dopamine receptor; assay: Agonist activity at human D4 receptor expressed in CHOK1 cells assessed as induction of beta-arrestin recruitment measured after 90 mins by luminescence assay; assay type: cell-based
Outline: (§2)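 PathHunter enzyme-complementation assay in CHO-K1 cells stably expressing human D2R long isoform, D3R or D4R, seeded overnight in Ham's F12/10% FBS. Compounds were diluted in PBS with 0.2 μM sodium metabisulfite and applied at multiple concentrations for 90 min at 37 °C. Detection reagent was added for 45–60 min at room temperature, then luminescence was read. Values are % of maximal dopamine response, from nonlinear regression of triplicate runs, mean ± SEM, n = 3–4.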

[5] = target: T3, D(3) dopamine receptor (Homo sapiens, UniProt P35462); assay: Displacement of [3H]N-methylspiperone from human D3 receptor expressed in HEK293 cell membranes measured after 60 mins by scintillation counting method
T3 sequence (P35462 whole entry): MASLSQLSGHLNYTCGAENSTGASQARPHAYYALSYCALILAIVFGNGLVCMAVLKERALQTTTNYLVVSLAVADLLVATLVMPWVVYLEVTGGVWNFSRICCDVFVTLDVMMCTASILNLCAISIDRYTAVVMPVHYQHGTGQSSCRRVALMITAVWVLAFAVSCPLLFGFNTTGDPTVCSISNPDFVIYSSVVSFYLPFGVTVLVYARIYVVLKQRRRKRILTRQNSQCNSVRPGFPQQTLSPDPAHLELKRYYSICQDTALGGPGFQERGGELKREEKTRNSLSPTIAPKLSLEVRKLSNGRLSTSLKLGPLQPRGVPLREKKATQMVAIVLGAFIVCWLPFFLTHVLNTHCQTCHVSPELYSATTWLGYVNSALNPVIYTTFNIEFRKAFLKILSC
Outline: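 HEK293 cells stably expressing human D3R; membranes in EBSS buffer pH 7.4, stored at −80 °C. 20 μg protein/well with 0.4 nM [3H]N-methylspiperone (final), half-log dilutions in 30% DMSO, in triplicate. 60 min at room temperature, then GF/B filtration. Nonspecific binding with 10 μM (+)-butaclamol.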

[6] = target: T1, D(4) dopamine receptor; assay: Agonist activity at human D4 receptor expressed in CHOK1 cells assessed as inhibition of forskolin-induced cAMP accumulation measured after 30 mins by Eu-cAMP tracer based TR-FRET assay; assay type: functional, cell-based; outline: as §1
[7] = target: T2, D(2) dopamine receptor; assay: Agonist activity at human D2L receptor expressed in CHOK1 cells assessed as induction of beta-arrestin recruitment measured after 90 mins by luminescence assay; assay type: cell-based; outline: as §2
[8] = target: T3, D(3) dopamine receptor; assay: Agonist activity at human D3 receptor expressed in CHOK1 cells assessed as induction of beta-arrestin recruitment measured after 90 mins by luminescence assay; assay type: cell-based; outline: as §2
[9] = target: T1, D(4) dopamine receptor; assay: Displacement of [3H]N-methylspiperone from human D4.4 receptor expressed in HEK293 cell membranes measured after 60 mins by scintillation counting method
Outline: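 Frozen HEK293 membranes stably expressing human D4.4R (30 μg/well) in EBSS-bicarbonate buffer, pH 7.4, were incubated with 0.4 nM [3H]N-methylspiperone and half-log compound dilutions (30% DMSO vehicle) for 60 min at room temperature. Nonspecific binding was defined by 10 μM (+)-butaclamol. Samples were filtered on GF/B filters and counted by scintillation.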

[10] = target: T2, D(2) dopamine receptor; assay: Antagonist activity at human D2L receptor expressed in CHOK1 cells assessed as inhibition of dopamine-induced beta-arrestin recruitment measured after 90 mins by luminescence assay relative to control; assay type: cell-based
Outline: (§3)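 Antagonist-mode PathHunter β-arrestin assay in CHO-K1 cells stably expressing human D2R long isoform or D3R, seeded overnight. Compound dilutions in PBS with 0.2 μM metabisulfite were co-incubated with an EC80 dopamine concentration for 90 min at 37 °C. Detection reagent was added for 45–60 min at room temperature, then luminescence was read. Values are % of dopamine EC80 response, from nonlinear regression of triplicate runs, n = 3–4.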

[11] = target: T2, D(2) dopamine receptor; assay: Antagonist activity at human D2L receptor expressed in CHOK1 cells assessed as inhibition of dopamine-induced beta-arrestin recruitment measured after 90 mins by luminescence assay; assay type: cell-based; outline: as §3
[12] = target: T3, D(3) dopamine receptor; assay: Antagonist activity at human D3 receptor expressed in CHOK1 cells assessed as inhibition of dopamine-induced beta-arrestin recruitment measured after 90 mins by luminescence assay; assay type: cell-based; outline: as §3
[13] = target: T2, D(2) dopamine receptor; assay: Antagonist activity at human D2L receptor expressed in CHOK1 cells assessed as suppression of dopamine-induced inhibition of forskolin-stimulated cAMP accumulation measured after 30 mins by Eu-cAMP tracer based TR-FRET assay relative to dopamine; assay type: cell-based; conditions: 0.5 h
[14] = target: T3, D(3) dopamine receptor; assay: Displacement of [3H](R)-(+)-7-OH-DPAT from human D3 receptor expressed in HEK293 cell membranes measured after 90 mins by scintillation counting method
Outline: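 Fresh HEK293 hD3R membranes (40 μg/well) in 50 mM Tris, 10 mM MgCl2, 1 mM EDTA, pH 7.4 were incubated with 0.5 nM [3H]-(R)-(+)-7-OH-DPAT and half-log compound dilutions in 30% DMSO for 90 min at room temperature. Nonspecific binding was defined with 10 μM (+)-butaclamol. Samples were filtered on PEI-soaked GF/B filters and counted by scintillation.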

[15] = target: D(1B) dopamine receptor (Homo sapiens) (UniProt P21918); assay: Antagonist activity at D5 receptor (unknown origin) stably expressed in CHOK1 cells assessed as inhibition of dopamine-induced beta-arrestin recruitment measured after 90 mins by luminescence assay; assay type: cell-based
D(1B) dopamine receptor (Homo sapiens), sequence (P21918 whole entry): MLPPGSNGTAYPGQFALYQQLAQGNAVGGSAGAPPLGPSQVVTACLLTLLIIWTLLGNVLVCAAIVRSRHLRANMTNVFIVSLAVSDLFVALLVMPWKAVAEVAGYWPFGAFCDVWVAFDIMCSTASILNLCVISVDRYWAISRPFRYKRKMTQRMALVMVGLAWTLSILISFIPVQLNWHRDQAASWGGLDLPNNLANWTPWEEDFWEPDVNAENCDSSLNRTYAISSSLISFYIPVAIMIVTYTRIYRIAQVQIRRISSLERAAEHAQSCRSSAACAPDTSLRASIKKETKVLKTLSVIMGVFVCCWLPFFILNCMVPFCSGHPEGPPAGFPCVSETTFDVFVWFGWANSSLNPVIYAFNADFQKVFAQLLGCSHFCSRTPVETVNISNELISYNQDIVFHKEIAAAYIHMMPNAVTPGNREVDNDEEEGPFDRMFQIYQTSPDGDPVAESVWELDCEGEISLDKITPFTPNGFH

[16] = target: D(1B) dopamine receptor (Homo sapiens) (UniProt P21918); assay: Agonist activity at D5 receptor (unknown origin) stably expressed in CHOK1 cells assessed as induction of beta-arrestin recruitment measured after 90 mins by luminescence assay; assay type: cell-based
[17] = target: D(1A) dopamine receptor (Homo sapiens) (UniProt P21728); assay: Antagonist activity at D1 receptor (unknown origin) stably expressed in CHOK1 cells assessed as inhibition of dopamine-induced beta-arrestin recruitment measured after 90 mins by luminescence assay; assay type: cell-based
D(1A) dopamine receptor (Homo sapiens), sequence (P21728 whole entry): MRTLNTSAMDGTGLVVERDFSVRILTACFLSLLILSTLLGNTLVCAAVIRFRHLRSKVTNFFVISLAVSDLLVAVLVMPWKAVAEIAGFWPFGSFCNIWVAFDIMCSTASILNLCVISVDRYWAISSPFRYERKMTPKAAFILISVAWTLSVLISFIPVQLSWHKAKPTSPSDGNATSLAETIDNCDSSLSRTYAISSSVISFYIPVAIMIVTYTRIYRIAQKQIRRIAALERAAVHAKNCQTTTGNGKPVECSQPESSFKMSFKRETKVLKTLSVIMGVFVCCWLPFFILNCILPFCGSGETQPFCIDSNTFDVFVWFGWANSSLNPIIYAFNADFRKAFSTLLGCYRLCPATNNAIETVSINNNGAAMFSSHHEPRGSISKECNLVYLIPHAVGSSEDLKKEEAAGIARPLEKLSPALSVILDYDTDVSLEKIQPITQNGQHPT

[18] = target: D(1A) dopamine receptor (Homo sapiens) (UniProt P21728); assay: Agonist activity at D1 receptor (unknown origin) stably expressed in CHOK1 cells assessed as induction of beta-arrestin recruitment measured after 90 mins by luminescence assay; assay type: cell-based
[19] = target: T1, D(4) dopamine receptor; assay: Displacement of [3H](R)-(+)-7-OH-DPAT from human D4.4 receptor expressed in HEK293 cell membranes measured after 90 mins by scintillation counting method
Outline: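 HEK293 cells stably expressing human D4.4R; membranes used fresh in 50 mM Tris, 10 mM MgCl2, 1 mM EDTA, pH 7.4. 60 μg protein/well with 3 nM [3H]-(R)-(+)-7-OH-DPAT (final), half-log dilutions in 30% DMSO, in triplicate. 90 min at room temperature, then GF/B filtration. Nonspecific binding with 10 μM (+)-butaclamol.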

[20] = target: T3, D(3) dopamine receptor; assay: Agonist activity at human D3 receptor expressed in CHOK1 cells assessed as induction of beta-arrestin recruitment measured after 90 mins by luminescence assay relative to control; assay type: cell-based; outline: as §2
[21] = target: T2, D(2) dopamine receptor; assay: Agonist activity at human D2L receptor expressed in CHOK1 cells assessed as induction of beta-arrestin recruitment measured after 90 mins by luminescence assay relative to control; assay type: cell-based
Outline: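 PathHunter enzyme-complementation assay in CHO-K1 cells stably expressing human D2R long isoform, seeded 2625 cells/well and incubated overnight. Compounds diluted in PBS with 0.2 μM sodium metabisulfite, tested at multiple concentrations, 90 min at 37 °C. Detection reagent then 45–60 min at room temperature, luminescence read. Normalized to maximal dopamine response. Nonlinear regression of triplicate runs, n = 3–4.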

[22] = target: T2, D(2) dopamine receptor; assay: Agonist activity at human D2L receptor expressed in CHOK1 cells assessed as inhibition of forskolin-induced cAMP accumulation measured after 30 mins by Eu-cAMP tracer based TR-FRET assay relative to dopamine; assay type: cell-based; conditions: 0.5 h
[23] = target: T3, D(3) dopamine receptor; assay: Antagonist activity at human D3 receptor expressed in CHOK1 cells assessed as inhibition of dopamine-induced beta-arrestin recruitment measured after 90 mins by luminescence assay relative to control; assay type: cell-based; outline: as §3
[24] = target: T4, D(4) dopamine receptor (Homo sapiens) (UniProt P21917); assay: Agonist activity at human D4 receptor expressed in CHOK1 cells assessed as inhibition of forskolin-induced cAMP accumulation measured after 30 mins by Eu-cAMP tracer based TR-FRET assay relative to dopamine; assay type: functional, cell-based; outline: as §1
T4 sequence (whole entry): T1 sequence (P21917 whole entry)

[25] = target: T4, D(4) dopamine receptor (Homo sapiens); assay: Agonist activity at human D4 receptor expressed in CHOK1 cells assessed as induction of beta-arrestin recruitment measured after 90 mins by luminescence assay relative to control; assay type: cell-based; outline: as §2
[26] = target: T4, D(4) dopamine receptor (Homo sapiens); assay: Antagonist activity at human D4 receptor expressed in CHOK1 cells assessed as inhibition of dopamine-induced beta-arrestin recruitment measured after 90 mins by luminescence assay relative to control; assay type: cell-based; parameters: concentration or dose not given beside the values
[27] = target: T4, D(4) dopamine receptor (Homo sapiens); assay: Antagonist activity at human D4 receptor expressed in CHOK1 cells assessed as suppression of dopamine-induced inhibition of forskolin-stimulated cAMP accumulation measured after 30 mins by Eu-cAMP tracer based TR-FRET assay relative to dopamine; assay type: functional, cell-based; parameters: concentration or dose not given beside the values

Compound	EC50 [2]	IC50 [3] [nM]	EC50 [4]	Ki [5] [nM]	EC50 [6]	EC50 [7]	EC50 [8]	Ki [9] [nM]	INH [10]	IC50 [11]	IC50 [12]	inhibition (INH) [13] [%]	IC50 ([1]; read-out: IC50) [nM]	EC50 ([6]; read-out: EC50) [nM]	Ki [19] [nM]	Emax [20] [%]	Emax [21] [%]	Emax [22] [%]	further results
O=C(CN1CCN(c2ccccn2)CC1)Nc1cncnc1	Not Active	> 100000	Not Active	> 50000	Not Active	Not Active	Not Active	39300	Not Active	Not Active	Not Active	98.1							IC50 [1]: Not Active
O=C(CN1CCN(c2ccc(Cl)cn2)CC1)Nc1cncnc1	Not Active	> 100000	Not Active	> 50000	Not Active	Not Active	Not Active	> 50000	Not Active	Not Active	Not Active	76.2	> 100000						
Cc1cccc(NC(=O)CCN2CCN(c3ccccn3)CC2)c1		1630	Not Active	3790				297	77.7%				1090	612	32.2	41.4	44.1	79.7	Ki [14]: 781 nM; inhibition [15]: inactive; Activity [16]: inactive; inhibition [17]: inactive; Activity [18]: inactive; EC50 ([8]; read-out: EC50): 1600 nM; IC50 ([12]; read-out: IC50): > 50000 nM
CCc1cccc(NC(=O)CN2CCN(c3ccccn3)CC2)c1		1310						67.9				88	370	28.7	2.23	44.7	18.7	18.8	inhibition [23]: 100%; Emax [24]: 58%; EC50 ([4]; read-out: EC50): 133 nM; Emax [25]: 26.2%; inhibition [26]: 59.7%; inhibition [27]: 58.4%
